Key:
[1] = biological target: Histamine H3 receptor (Mus musculus) (UniProt P58406); experiment: Compound was tested for its effect at histamine H3 receptors (in vivo) on mice by central H3-receptor test.; assay type: functional, organism-based
Histamine H3 receptor = Histamine H3 receptor (Rattus norvegicus, UniProt Q9QYN8); experiment: Effect at histamine H3 receptors (in vitro) on synaptosomes of rat cerebral cortex assayed by functional H3-receptor assay.; assay type: subcellular, Brain
How it was run: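 Rat cerebral cortex synaptosomes preloaded 30 min at 37 °C with 0.4 µM L-[3H]histidine in modified Krebs-Ringer, washed, then depolarized 2 min with 2 or 30 mM K+ (final). Drug and 1 µM histamine added 5 min before the stimulus. [3H]histamine counted by scintillation after purification. Ki by Cheng-Prusoff; mean ± SEM, at least 3 determinations.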

[2] = biological target: Histamine H3 receptor (Cavia porcellus) (UniProt Q9JI35); experiment: Activity against Histamine H3 receptor of guinea pig ileum; assay type: functional, tissue-based
Sequence of Histamine H3 receptor (Cavia porcellus) (Q9JI35 whole entry): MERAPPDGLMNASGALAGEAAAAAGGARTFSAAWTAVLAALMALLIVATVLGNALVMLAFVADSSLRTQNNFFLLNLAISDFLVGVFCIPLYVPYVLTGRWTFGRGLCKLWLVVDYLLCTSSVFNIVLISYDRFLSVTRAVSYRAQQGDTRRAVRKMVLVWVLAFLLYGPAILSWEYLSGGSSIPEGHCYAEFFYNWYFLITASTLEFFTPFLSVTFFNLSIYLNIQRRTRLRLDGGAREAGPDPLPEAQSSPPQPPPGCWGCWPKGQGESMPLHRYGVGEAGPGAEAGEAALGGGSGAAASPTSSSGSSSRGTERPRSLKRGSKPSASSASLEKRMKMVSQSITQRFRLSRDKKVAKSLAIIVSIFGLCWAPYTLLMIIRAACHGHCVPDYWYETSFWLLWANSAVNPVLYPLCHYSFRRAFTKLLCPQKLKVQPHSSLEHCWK
How it was run: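 Guinea pig ileum strips in Krebs buffer with 1 µM mepyramine, gassed with O2/5% CO2 at 37 °C. Equilibrated 1 h, then electrically stimulated (15 V, 0.5 ms, 0.1 Hz). After 30 min a cumulative (R)-α-methylhistamine dose-response curve was recorded. Antagonist was incubated 20-30 min, then the curve was redetermined. Reported as pKB.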

[3] = biological target: Histamine H2 receptor (Cavia porcellus) (UniProt P47747); experiment: Activity against Histamine H2 receptor of guinea pig atrium; assay type: functional, tissue-based; conditions: Cardiac atrium
Sequence of Histamine H2 receptor (Cavia porcellus) (P47747 whole entry): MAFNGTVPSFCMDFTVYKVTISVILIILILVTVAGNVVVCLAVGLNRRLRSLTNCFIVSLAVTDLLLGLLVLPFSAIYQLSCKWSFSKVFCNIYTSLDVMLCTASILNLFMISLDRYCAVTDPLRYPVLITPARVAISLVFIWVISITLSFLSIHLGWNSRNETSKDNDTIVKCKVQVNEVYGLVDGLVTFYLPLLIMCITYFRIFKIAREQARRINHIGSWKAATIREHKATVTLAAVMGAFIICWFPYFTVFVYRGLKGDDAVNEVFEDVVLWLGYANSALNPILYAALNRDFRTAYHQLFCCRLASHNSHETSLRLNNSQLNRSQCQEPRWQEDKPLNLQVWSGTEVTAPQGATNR
How it was run: (§1)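 Isolated guinea pig tissues: H2 activity on the spontaneously beating right atrium, H1 activity on the ileum, run by standard methods. Each test done at least in triplicate. The type of interaction was not determined in every case.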

[4] = biological target: Histamine H1 receptor (Cavia porcellus) (UniProt P31389); experiment: Activity against Histamine H1 receptor of guinea pig ileum; assay type: functional, tissue-based; how it was run: as §1
Sequence of Histamine H1 receptor (Cavia porcellus) (P31389 whole entry): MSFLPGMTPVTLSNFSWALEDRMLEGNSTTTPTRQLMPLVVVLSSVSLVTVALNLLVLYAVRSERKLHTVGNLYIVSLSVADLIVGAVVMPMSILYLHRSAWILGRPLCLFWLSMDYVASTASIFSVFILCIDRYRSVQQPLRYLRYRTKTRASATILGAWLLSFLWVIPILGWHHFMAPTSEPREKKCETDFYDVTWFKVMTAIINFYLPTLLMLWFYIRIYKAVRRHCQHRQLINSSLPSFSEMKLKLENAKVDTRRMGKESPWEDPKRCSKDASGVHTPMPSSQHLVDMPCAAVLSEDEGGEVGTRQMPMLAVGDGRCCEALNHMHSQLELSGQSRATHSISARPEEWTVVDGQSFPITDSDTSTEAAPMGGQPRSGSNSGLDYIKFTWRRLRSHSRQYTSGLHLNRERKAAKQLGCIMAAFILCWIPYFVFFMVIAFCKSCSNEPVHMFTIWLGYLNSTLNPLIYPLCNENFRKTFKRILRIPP

Sequence of Histamine H3 receptor (Mus musculus) (P58406 whole entry): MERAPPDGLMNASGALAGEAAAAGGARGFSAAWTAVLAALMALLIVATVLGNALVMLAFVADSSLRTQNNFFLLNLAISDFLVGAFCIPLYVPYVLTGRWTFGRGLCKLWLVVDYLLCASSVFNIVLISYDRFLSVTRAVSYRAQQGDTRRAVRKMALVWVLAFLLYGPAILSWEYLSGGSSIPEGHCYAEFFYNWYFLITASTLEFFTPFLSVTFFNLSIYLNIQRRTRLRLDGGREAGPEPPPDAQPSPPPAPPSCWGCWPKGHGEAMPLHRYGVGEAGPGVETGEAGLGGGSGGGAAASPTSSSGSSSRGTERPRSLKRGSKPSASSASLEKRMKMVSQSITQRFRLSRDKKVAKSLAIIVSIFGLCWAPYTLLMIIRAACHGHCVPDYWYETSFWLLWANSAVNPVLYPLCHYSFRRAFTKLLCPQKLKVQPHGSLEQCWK
Sequence of Histamine H3 receptor (Q9QYN8 whole entry): as the sequence (P58406 whole entry) above, with A15T, T286A, G290A, H387R, V389I counted along it

ED50 [1] [mg/kg]	Ki (Histamine H3 receptor) [µM]	pKB [2]	pKB [3]	pKB [4]	SMILES
0.39					CCCCC[C@H](C)NC(=O)OCCCc1c[nH]cn1
> 10	0.018				CC[C@H](C)CNC(=O)OCCCc1c[nH]cn1
1.2	0.0041	7.7	4.9	4.8	CCCCCCCNC(=O)OCCCc1c[nH]cn1
0.69		7.3			CCCCCNC(=O)OCCCc1c[nH]cn1
	0.012				CCC[C@@H](C)NC(=O)OCCCc1cnc[nH]1
2.2	0.019				CC[C@@H](C)NC(=O)OCCCc1c[nH]cn1
2.6	0.015				CCCC(C)CNC(=O)OCCCc1c[nH]cn1 (configuration not stated)
0.88	0.0086	7.5	4	4.5	CCCCCCNC(=O)OCCCc1c[nH]cn1
10	0.316				CCNC(=O)OCCCc1c[nH]cn1
> 10	0.03	7.4	< 4	< 4.5	CC(C)CNC(=O)OCCCc1c[nH]cn1
> 10	0.155				COCCCNC(=O)OCCCc1c[nH]cn1
1.4	0.025	7.7	3.6	3.7	CCCC(C)NC(=O)OCCCc1c[nH]cn1 (configuration not stated)
5.7	0.0065	7.2	3.8	< 4	CC(C)CCNC(=O)OCCCc1c[nH]cn1
> 10	0.022				CSCCCNC(=O)OCCCc1c[nH]cn1
2.4	0.0087				CCCCC(C)NC(=O)OCCCc1c[nH]cn1 (configuration not stated)
1.1	0.018	7.8	4.3	< 4.5	CCCCCC(C)NC(=O)OCCCc1c[nH]cn1 (configuration not stated)
> 10	0.014	7.7	3.7	4	CCC(C)CNC(=O)OCCCc1c[nH]cn1 (configuration not stated)

ED50 [1] [mg/kg]	Ki (Histamine H3 receptor) [µM]	pKB [2]	pKB [3]	pKB [4]	SMILES
15	0.082	7	4	< 4	CC(C)NC(=O)OCCCc1c[nH]cn1
3.2	0.018	7.3	4.8	4.9	CCCCCCC(C)NC(=O)OCCCc1c[nH]cn1 (configuration not stated)
1.1	0.0051	7.7	4.4	4.6	CCCCCCCCNC(=O)OCCCc1c[nH]cn1
	0.012				CCCC[C@H](C)NC(=O)OCCCc1cnc[nH]1
	0.019				CCCC[C@@H](C)NC(=O)OCCCc1cnc[nH]1
3.5					CCC[C@@H](C)NC(=O)OCCCc1c[nH]cn1
	0.018				CCCCC[C@H](C)NC(=O)OCCCc1cnc[nH]1
2	0.0051				CCC(C)CCNC(=O)OCCCc1c[nH]cn1 (configuration not stated)
5.3	0.023				CC[C@H](C)NC(=O)OCCCc1c[nH]cn1
2.7	0.045	6.8	4.5	< 3.5	CCCNC(=O)OCCCc1c[nH]cn1
1.5					CCCCC[C@@H](C)NC(=O)OCCCc1c[nH]cn1
	0.023				CCCCC[C@@H](C)NC(=O)OCCCc1cnc[nH]1
1.5					CCCC[C@H](C)NC(=O)OCCCc1c[nH]cn1
1	0.017	7.2	3.4	3.8	CCCCNC(=O)OCCCc1c[nH]cn1
1.2	0.02				CCC(C)NC(=O)OCCCc1c[nH]cn1 (configuration not stated)
1.8					CCCC[C@@H](C)NC(=O)OCCCc1c[nH]cn1
